Assay results from ChEMBL document CHEMBL2163314, “Potent aminocyclitol glucocerebrosidase inhibitors are subnanomolar pharmacological chaperones for treating gaucher disease” (J Med Chem, 2012).
Activity calls are given as the source filed them. The rule behind the calls is not given here.

Legend:
[1] = biological target: T1, Beta-galactosidase (Homo sapiens) (UniProt P16278); assay: Inhibition of lysosomal beta-galactosidase in human fibroblast at 50 uM after 24 hrs
T1 sequence (whole entry): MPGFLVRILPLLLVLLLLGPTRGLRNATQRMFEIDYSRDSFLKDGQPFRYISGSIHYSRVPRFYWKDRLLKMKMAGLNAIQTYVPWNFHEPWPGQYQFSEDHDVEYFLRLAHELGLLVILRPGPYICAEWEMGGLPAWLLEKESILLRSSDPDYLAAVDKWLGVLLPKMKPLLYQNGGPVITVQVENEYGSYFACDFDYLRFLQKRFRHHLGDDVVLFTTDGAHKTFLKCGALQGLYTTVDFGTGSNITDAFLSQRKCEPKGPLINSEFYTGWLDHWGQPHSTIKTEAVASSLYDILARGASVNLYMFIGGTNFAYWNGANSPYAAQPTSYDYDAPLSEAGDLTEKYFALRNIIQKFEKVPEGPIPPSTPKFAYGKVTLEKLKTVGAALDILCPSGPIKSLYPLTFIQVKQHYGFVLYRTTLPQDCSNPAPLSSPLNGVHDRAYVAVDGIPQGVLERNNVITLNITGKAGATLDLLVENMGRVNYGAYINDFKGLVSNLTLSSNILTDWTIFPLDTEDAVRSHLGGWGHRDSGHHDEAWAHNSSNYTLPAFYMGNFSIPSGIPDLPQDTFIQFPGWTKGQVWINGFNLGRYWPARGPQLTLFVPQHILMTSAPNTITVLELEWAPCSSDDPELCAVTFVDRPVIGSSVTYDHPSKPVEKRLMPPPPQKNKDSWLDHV
Summary of the method: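 Wild-type human fibroblasts (DMEM, 10% FBS, passages 14–30) were plated overnight, then exposed to compound in fresh medium for 24 h at 37 °C, 5% CO2. Lysosomal enzyme activity was then assayed in intact monolayers after the medium was removed. Triplicate determinations.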

[2] = biological target: T2, Lysosomal acid glucosylceramidase (Homo sapiens, UniProt P04062); assay: Competitive inhibition of recombinant Imiglucerase using 4-methylumbelliferyl-beta-D-glucopyranoside as substrate preincubated for 30 mins before substrate addition at pH 5.2 by Lineweaver-Burk plot assay
T2 sequence (P04062 whole entry): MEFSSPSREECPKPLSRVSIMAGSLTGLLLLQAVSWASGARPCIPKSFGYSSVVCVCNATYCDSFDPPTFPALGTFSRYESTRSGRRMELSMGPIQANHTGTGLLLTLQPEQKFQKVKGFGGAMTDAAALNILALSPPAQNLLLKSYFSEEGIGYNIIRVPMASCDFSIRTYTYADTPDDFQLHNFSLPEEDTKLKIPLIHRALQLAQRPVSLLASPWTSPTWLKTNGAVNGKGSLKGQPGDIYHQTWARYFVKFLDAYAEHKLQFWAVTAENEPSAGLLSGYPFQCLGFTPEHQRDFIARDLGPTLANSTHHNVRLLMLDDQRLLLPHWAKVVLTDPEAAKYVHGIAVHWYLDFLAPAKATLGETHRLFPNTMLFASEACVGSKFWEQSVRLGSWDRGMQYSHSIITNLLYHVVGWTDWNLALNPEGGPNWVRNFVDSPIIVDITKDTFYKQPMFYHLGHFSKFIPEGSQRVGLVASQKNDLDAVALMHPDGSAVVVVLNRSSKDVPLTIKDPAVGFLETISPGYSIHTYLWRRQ

[3] = biological target: T2, Lysosomal acid glucosylceramidase; assay: Competitive inhibition of recombinant Imiglucerase using 4-methylumbelliferyl-beta-D-glucopyranoside as substrate preincubated for 30 mins before substrate addition at pH 7.0 Lineweaver-Burk plot assay
[4] = biological target: T2, Lysosomal acid glucosylceramidase; assay: Competitive inhibition of recombinant Imiglucerase using 4-methylumbelliferyl-beta-D-glucopyranoside as substrate preincubated for 30 mins before substrate addition at pH 5.2 by Dixon plot assay
[5] = biological target: T2, Lysosomal acid glucosylceramidase; assay: Competitive inhibition of recombinant Imiglucerase using 4-methylumbelliferyl-beta-D-glucopyranoside as substrate preincubated for 30 mins before substrate addition at pH 7.0 by Dixon plot assay
[6] = biological target: T2, Lysosomal acid glucosylceramidase; assay: Binding affinity to recombinant imiglucerase using 4-methylumbelliferyl-beta-D-glucopyranoside as substrate preincubated for 30 mins before substrate addition by Lineweaver-Burk plot assay
[7] = biological target: T2, Lysosomal acid glucosylceramidase; assay: Binding affinity to recombinant imiglucerase using 4-methylumbelliferyl-beta-D-glucopyranoside as substrate preincubated for 30 mins before substrate addition by Dixon plot assay
Oryza sativa = assay: Inhibition of rice alpha-glucosidase at 100 uM
Prunus dulcis = assay: Inhibition of almond beta-glucosidase at 100 uM
[8] = biological target: Alpha-galactosidase (Coffea arabica) (UniProt Q42656); assay: Inhibition of green coffee beans alpha-galactosidase at 100 uM
[9] = biological target: T3, Lysosomal acid glucosylceramidase (Homo sapiens) (UniProt P04062); assay: Inhibition of lysosomal beta-glucosidase in human fibroblast using 4-methylumbelliferyl-beta-D-glucopyranoside as substrate preincubated at 5 uM for 24 hrs before substrate addition measured after 2 hrs by fluorimetry
T3 sequence (whole entry): T2 sequence (P04062 whole entry)
Summary of the method: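 Wild-type human fibroblasts (DMEM, 10% FBS; passages 14–30) plated overnight, then compound in fresh medium for 24 h at 37 °C, 5% CO2. Intact washed monolayers given PBS plus 200 mM acetate pH 4.0 and 5 mM 4-MU-β-glucoside, 37 °C for 2 h. Stopped by lysis in glycine/NaOH pH 10.6. Fluorescence at 355/460 nm; triplicate.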

[10] = Stabilization of recombinant imiglucerase at 1 uM at 48 degC after 60 mins by fluorimetry relative to incubation at 37 degC
Summary of the method: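 Imiglucerase (2 mg/mL aliquots) heated at 48 °C with compound, three concentrations. At set times, residual activity measured with 4 mM 4-MU-β-glucoside (McIlvaine pH 5.2, Triton X-100, taurocholate) after acetate-phosphate pH 5.0, 10 min at 37 °C. Read at 355/460 nm. Ratio is relative enzymatic activity, inhibitor vs control, taken at 60 min. Activity relative to unheated (37 °C) enzyme; triplicate.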

Sequence of Alpha-galactosidase (Coffea arabica) (Q42656 16-378 limits assumed): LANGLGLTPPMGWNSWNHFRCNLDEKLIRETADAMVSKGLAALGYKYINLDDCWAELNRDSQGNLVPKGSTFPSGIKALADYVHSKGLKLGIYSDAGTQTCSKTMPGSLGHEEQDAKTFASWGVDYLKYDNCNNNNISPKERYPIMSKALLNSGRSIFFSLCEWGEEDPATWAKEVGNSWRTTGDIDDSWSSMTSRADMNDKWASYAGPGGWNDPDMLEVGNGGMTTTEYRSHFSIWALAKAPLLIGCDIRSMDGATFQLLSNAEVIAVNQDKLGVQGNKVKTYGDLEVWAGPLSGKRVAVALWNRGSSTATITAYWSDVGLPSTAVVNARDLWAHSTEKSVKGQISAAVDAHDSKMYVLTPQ

inhibition [9] | Ratio [10] | Structure (SMILES) | inhibition [1] | IC50 [2] | IC50 [3] | IC50 [4] | IC50 [5] | Ki [6] | Ki [7] | inhibition (Oryza sativa) | inhibition (Prunus dulcis) | inhibition [8]
 |  | CCCCCCCCCN[C@H]1[C@H](O)[C@@H](O)[C@H](O)[C@@H](O)[C@@H]1O | inactive | 3900 nM | 780 nM | 3900 nM | 780 nM | 1900 nM | 1900 nM | inactive | inactive | inactive
> 39% | 5.2 | CCCCCCCCCN[C@H]1[C@H](O)[C@@H](O)[C@H](O)[C@@H](O)[C@@H]1OCCCCCCCCC.Cl |  | 670 nM | 170 nM | 670 nM | 170 nM | 280 nM | 280 nM | inactive | inactive | inactive
> 39% | 1.2 | CCCCCCCCCN(CCCCCCCCC)[C@@H]1[C@H](O)[C@H](O)[C@@H](O)[C@H](O)[C@H]1O.Cl |  | 1720 nM | 530 nM | 1720 nM | 530 nM | 820 nM | 820 nM | inactive | inactive | inactive
> 39% | 29 | CCCCCCCCCN[C@H]1[C@H](O)[C@@H](O)[C@H](O)[C@@H](O)[C@H]1OCCCCCCCCC.Cl |  | 4 nM | 5 nM | 4 nM | 5 nM | 1 nM | 1 nM | inactive | inactive | inactive
> 39% | 2.2 | CCCCCCCCCO[C@H]1[C@@H](N)[C@H](O)[C@@H](O)[C@H](O)[C@H]1O.Cl | inactive | 450 nM | 120 nM | 450 nM | 120 nM | 130 nM | 130 nM | inactive | inactive | inactive
 |  | CCCCCCCCCN[C@@H]1[C@H](O)[C@@H](O)[C@H](O)[C@@H](O)[C@@H]1O | inactive | 52600 nM | 24900 nM | 52600 nM | 24900 nM | 17900 nM | 17900 nM | inactive | inactive | inactive
 |  | CCCCCCCCCN[C@H]1[C@H](O)[C@@H](O)[C@H](O)[C@@H](O)[C@@H]1OC.Cl | inactive | 4400 nM | 670 nM | 4400 nM | 670 nM | 1580 nM | 1580 nM | inactive | inactive | inactive

Structure (SMILES) | inhibition [9] | Ratio [10] | inhibition [1] | IC50 [2] | IC50 [3] | IC50 [4] | IC50 [5] | Ki [6] | Ki [7] | inhibition (Oryza sativa) | inhibition (Prunus dulcis) | inhibition [8]
CCCCCCCCCN[C@H]1[C@H](O)[C@@H](O)[C@H](O)[C@@H](O)[C@H]1OC.Cl | > 39% | 2 | inactive | 130 nM | 19 nM | 130 nM | 19 nM | 53 nM | 53 nM | inactive | inactive | inactive
CCCCCCCCCN[C@@H]1[C@H](O)[C@H](O)[C@@H](O)[C@H](O)[C@H]1O.Cl | > 39% | 5 | inactive | 80 nM | 25 nM | 80 nM | 25 nM | 32 nM | 32 nM | inactive | inactive | inactive
